Laboratory results published in ChEMBL document CHEMBL3407494, “Design, synthesis, and biological evaluation of combretabenzodiazepines: a novel class of anti-tubulin agents” (J Med Chem, 2015).
Active and inactive are the calls of the source. The calls are words filed in the database; no cut-off is given here.

Assays:
[1] = Cytotoxicity against human SH-SY5Y cells assessed as cell viability at 1 uM after 48 hrs by MTT assay; assay type: functional; details: read-out: Activity
How it was run: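 SH-SY5Y cells in 24-well plates were treated 48 h with 1 μM compound. They were washed in Locke's solution (10 mM HEPES pH 7.6) and given MTT 250 μg/mL for 1 h at 37 °C. Formazan was dissolved in isopropanol/0.1 M HCl and read at 570 nm. Result is % viable cells, 8-12 determinations from 3 experiments.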

[2] = Cytotoxicity against human SH-SY5Y cells assessed as reduction in cell viability after 48 hrs by MTT assay; assay type: functional, cell-based
How it was run: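 SH-SY5Y cells were exposed 48 h across a concentration range, then given MTT 250 μg/mL in Locke's solution for 1 h at 37 °C. Formazan was dissolved in isopropanol/0.1 M HCl and absorbance read at 570 nm. IC50 was taken from concentration-response curves; 8-12 determinations from 3 experiments.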

Tubulin (Homo sapiens) [3] = molecular target: T1, Tubulin (Homo sapiens) (UniProt P68371+Q9H4B7+P0DPH7+P68366+Q13509+Q71U36+P04350+Q3ZCM7+P07437+P68363+Q9BQE3+Q6PEY2+Q13885+Q9BVA1+Q9BUF5); test: Inhibition of tubulin polymerization in human SH-SY5Y cells at 3 times IC50 after 16 hrs by Western blot analysis; assay type: cell-based
Tubulin (Homo sapiens) [4] = molecular target: T1, Tubulin (Homo sapiens); test: Inhibition of tubulin polymerization in human SH-SY5Y cells at 1 to 3 times IC50 after 16 hrs by immunocytochemistry; assay type: cell-based
Tubulin (Homo sapiens) [5] = molecular target: T1, Tubulin (Homo sapiens); test: (§1) Inhibition of tubulin (unknown origin) polymerization by fluorescence assay; assay type: protein-complex assay
How it was run: (§2)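 Fluorescence-based kit assay. Tubulin was taken up in ice-cold buffer (80 mM PIPES, 2 mM MgCl2, 0.5 mM EGTA, 1 mM GTP, 20% glycerol) and added to wells containing compound or vehicle.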

Tubulin = test: as §1; assay type: protein-complex assay, Homo sapiens; how it was run: as §2
[6] = Cell cycle arrest in human SH-SY5Y cells assessed as accumulation at G2/M phase at IC50 after 16 hrs by flow cytometry (reference value: 18.5 %); assay type: functional, cell-based
How it was run: (§3)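 SH-SY5Y neuroblastoma cells were kept in 50% DMEM/50% F-12 with 10% FBS and 2 mM L-glutamine. Cells were exposed 16 h to vehicle or compound, washed in PBS and fixed in 70% EtOH at -20 °C. They were then treated with RNAse 100 μg/mL for 1 h at 37 °C and stained with 25 μg/mL propidium iodide plus 5 mM EDTA for 30 min at 4 °C in the dark. DNA content was read by flow cytometry; 3 experiments.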

[7] = Cell cycle arrest in human SH-SY5Y cells assessed as accumulation at S phase at IC50 after 16 hrs by flow cytometry (reference value: 10.6 %); assay type: functional, cell-based; how it was run: as §3
[8] = Cell cycle arrest in human SH-SY5Y cells assessed as accumulation at G0G1 phase at IC50 after 16 hrs by flow cytometry (reference value: 70.2 %); assay type: functional, cell-based; how it was run: as §3
[9] = Cell cycle arrest in human SH-SY5Y cells assessed as accumulation at G0G1 phase at 3 times IC50 after 16 hrs by flow cytometry (reference value: 70.2 %); assay type: functional, cell-based; how it was run: as §3
[10] = Cell cycle arrest in human SH-SY5Y cells assessed as accumulation at S phase at 3 times IC50 after 16 hrs by flow cytometry (reference value: 10.6 %); assay type: functional, cell-based; how it was run: as §3
[11] = Cell cycle arrest in human SH-SY5Y cells assessed as accumulation at G2/M phase at 3 times IC50 after 16 hrs by flow cytometry (reference value: 18.5 %); assay type: functional, cell-based; how it was run: as §3
[12] = Metabolic stability in human liver microsomes assessed as peak area after 60 mins by LC-UV analysis; assay type: ADME; details: read-out: Stability
How it was run: (§4)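 Human liver microsomes were incubated with compound alone, with NADPH, with NADPH+GSH (60 min; phase I), or with UDPGA (30 min; phase II). Extracts were analysed by LC-UV, and remaining substrate is reported as peak area % relative to controls without microsomes.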

[13] = Metabolic stability in human liver microsomes assessed as peak area after 60 mins by LC-UV analysis in presence of NADPH; assay type: ADME; details: read-out: Stability; how it was run: as §4
[14] = Metabolic stability in human liver microsomes assessed as peak area after 60 mins by LC-UV analysis in presence of NADPH and GSH; assay type: ADME; details: read-out: Stability; how it was run: as §4
[15] = Metabolic stability in human liver microsomes assessed as peak area after 30 mins by LC-UV analysis in presence of NADPH and UDPGA; assay type: ADME; details: read-out: Stability; how it was run: as §4
Tubulin (Homo sapiens) [16] = molecular target: T1, Tubulin (Homo sapiens); test: Displacement of [3H]colchicine from tubulin (unknown origin) at 1 uM after 30 mins by beta-counting; assay type: protein-complex assay
How it was run: (§5)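 It was preincubated 30 min at 37 °C with test compound at 1 or 10 μM, then given 0.2 μCi [3H]colchicine for 1 h at 37 °C. Samples were stopped with ice-cold water, filtered on nitrocellulose and counted by β-counter. Results are % inhibition, ≥7 replicates from 3 experiments.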

Tubulin (Homo sapiens) [17] = molecular target: T1, Tubulin (Homo sapiens); test: Displacement of [3H]colchicine from tubulin (unknown origin) at 10 uM after 30 mins by beta-counting; assay type: protein-complex assay; how it was run: as §5

`COc1cc2c(cc1OC)C(c1cc(OC)c(OC)c(OC)c1)=NCC(=O)N2` gave a viability at 1 µM [1] of 102%.
`COc1cc2c(cc1O)C(c1cc(OC)c(OC)c(OC)c1)=NCC(=O)N2` gave a viability at 1 µM [1] of 64.8% and an IC50 [2] of 415 nM.
Molecule `COc1cc(C2=NCC(=O)N(C)c3cc4c(cc32)OCO4)cc(OC)c1OC` has a viability at 1 µM [1] of 46.4%.
With `COc1ccc2c(c1)NC(=O)CN=C2c1cc(OC)c(OC)c(OC)c1` the viability at 1 µM [1] was 24.7%, the IC50 [2] was 25.1 nM and the inhibition (Tubulin (Homo sapiens) [3]) was “Active”. For the same molecule, the inhibition (Tubulin (Homo sapiens) [4]) was “Active”, the inhibition (Tubulin (Homo sapiens) [5]) was “Dose-dependent effect” and the IC50 (Tubulin) was 9000 nM. For the same molecule, the Activity [6] was 34.6%, the Activity [7] was 2.1% and the Activity [8] was 45.5%. For the same molecule, the Activity [9] was 45.5%, the Activity [10] was 19.3% and the Activity [11] was 35%.
Work on `COc1ccc(/C=C\c2cc(OC)c(OC)c(OC)c2)cc1O` [COMBRETASTATIN A4] yielded a viability at 1 µM [1] of 33.4%, an IC50 [2] of 2.7 nM and an Activity [6] of 38.4%. For the same molecule, the Activity [7] was 10%, the Activity [8] was 51.1% and the Activity [9] was 52.7%. It also gave an Activity [10] of 11.4%, an Activity [11] of 35.4% and a remaining at 1 h [12] of 100%. For the same molecule, the remaining at 1 h [13] was 75%, the remaining at 1 h [14] was 67% and the remaining at 0.5 h [15] was 39%.
With `COc1ccc2c(c1)N(C)C(=O)CN=C2c1cc(OC)c(OC)c(OC)c1` the viability at 1 µM [1] was 32.9% and the IC50 [2] was 280 nM.
With `COc1cc2c(cc1OC)N(C)C(=O)CN=C2c1cc(OC)c(OC)c(OC)c1` the viability at 1 µM [1] was 105%.
In the case of `COc1cc(C2=NCC(=O)Nc3c2ccc(OC)c3OC)cc(OC)c1OC`, the viability at 1 µM [1] is reported as 46.8% and the IC50 [2] is reported as 90.3 nM.
`COc1cc(C2=NCC(=O)N(C)c3c2ccc(OC)c3OC)cc(OC)c1OC` gave a viability at 1 µM [1] of 76.4%.
`COc1ccc2c(c1)C(c1cc(OC)c(OC)c(OC)c1)=NCC(=O)N2` showed a viability at 1 µM [1] of 33.9% and an IC50 [2] of 256 nM.
`COc1ccc2c(c1)C(c1cc(OC)c(OC)c(OC)c1)=NCC(=O)N2C` showed a viability at 1 µM [1] of 44.4% and an IC50 [2] of 862 nM.
For `COc1cc(C2=NCC(=O)Nc3cc4c(cc32)OCO4)cc(OC)c1OC`, the viability at 1 µM [1] was 35.1%, the IC50 [2] was 71 nM and the inhibition (Tubulin (Homo sapiens) [3]) was “Active”. For the same molecule, the inhibition (Tubulin (Homo sapiens) [4]) was “Active”, the inhibition (Tubulin (Homo sapiens) [5]) was “Dose-dependent effect” and the IC50 (Tubulin) was 13600 nM. The Activity [6] was 38.1%, the Activity [7] was 12.6% and the Activity [8] was 49.1%. The Activity [9] was 49.3%, the Activity [10] was 12.6% and the Activity [11] was 37.7%.
With `COc1ccc2c(c1O)NC(=O)CN=C2c1cc(OC)c(OC)c(OC)c1` the viability at 1 µM [1] was 27.5%, the IC50 [2] was 3.9 nM and the inhibition (Tubulin (Homo sapiens) [3]) was “Active”. The inhibition (Tubulin (Homo sapiens) [4]) was “Active”, the IC50 (Tubulin) was 1300 nM and the Activity [6] was 33%. The Activity [7] was 18.9%, the inhibition (Tubulin (Homo sapiens) [16]) was 48% and the inhibition (Tubulin (Homo sapiens) [17]) was 80%. For the same molecule, the Activity [8] was 48%, the Activity [9] was 47.5% and the Activity [10] was 17.9%. For the same molecule, the Activity [11] was 34.4%, the remaining at 1 h [12] was 95% and the remaining at 1 h [13] was 96%. For the same molecule, the remaining at 1 h [14] was 97% and the remaining at 0.5 h [15] was 92%.
`COc1cc(C2=NCC(=O)N3COc4c(OC)ccc2c43)cc(OC)c1OC` showed a viability at 1 µM [1] of 95.2%.
